# Laboratory results published in ChEMBL document CHEMBL1127040, “Orally active beta-lactam inhibitors of human leukocyte elastase. 2. Effect of C-4 substitution” (1993).
# Columns and labels:
# [1] = biological target: T1, Neutrophil elastase (Homo sapiens) (UniProt P08246); assay: Inhibition of Human Leukocyte Elastase, activity is expressed as biomolecular rate constant
# T1 sequence (whole entry): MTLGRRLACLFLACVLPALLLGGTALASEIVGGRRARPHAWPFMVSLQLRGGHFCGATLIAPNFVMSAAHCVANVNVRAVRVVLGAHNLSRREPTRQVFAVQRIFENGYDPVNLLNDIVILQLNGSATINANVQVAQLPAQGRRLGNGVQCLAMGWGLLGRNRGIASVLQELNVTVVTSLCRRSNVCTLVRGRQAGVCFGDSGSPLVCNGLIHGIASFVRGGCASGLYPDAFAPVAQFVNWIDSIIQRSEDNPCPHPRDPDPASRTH
# Summary of the method: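 Spectrophotometric assay at 25 °C with continuous monitoring of p-nitroaniline release at 410 nm from succinyl-Ala-Ala-Pro-Ala-p-nitroanilide. Activity given as the bimolecular rate constant kobs/[I] in M-1 s-1 (±SE).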
# [2] = biological target: T1, Neutrophil elastase (Homo sapiens); assay: Inhibition of Human Leukocyte Elastase induced lung hemorrhage in hamsters expressed as % inhibition (mean of 4 animals); format: functional; design: concentration or dose not given beside the values; settings: concentration not given here
# Summary of the method: (§1)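 Hamster lung hemorrhage model: inhibitor given orally at 30 mg/kg (some at 50 mg/kg) 30 min before instillation of HLE into the lung. Hemorrhage measured 3 h after instillation as hemoglobin content of lung lavage fluid, read spectrophotometrically. Reported as % inhibition, mean of four animals (±SD).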
# Cricetinae gen. sp. = assay: Inhibition of Human Leukocyte Elastase induced Lung Hemorrhage in Hamsters expressed as % inhibition (mean of 4 animals); format: functional, Cricetulus griseus; summary of the method: as §1
SMILES,k obs / 1 [1],inhibition [2],Inhibition (Cricetinae gen. sp.)
CCC1(CC)C(=O)N(C(=O)NCc2ccccc2)C1N1C=NC=CN1 (centres undefined),246 M⁻¹ s⁻¹,72%,–
CCC1(CC)C(=O)N(C(=O)NCc2ccccc2)C1Oc1ccc(NC(=O)CCC(=O)O)cc1 (centres undefined),2330 M⁻¹ s⁻¹,-3%,–
CCC1(CC)C(=O)N(C(=O)NCc2ccccc2)C1OCc1ccc(C(=O)O)cc1 (centres undefined),54 M⁻¹ s⁻¹,–,–
CCC1(CC)C(=O)N(C(=O)NCc2ccccc2)C1n1ccnc1 (centres undefined),200 M⁻¹ s⁻¹,55%,–
CCC1(CC)C(=O)N(C(=O)NCc2ccccc2)C1N1N=CC=CN1Cc1ccccc1 (centres undefined),650 M⁻¹ s⁻¹,–,–
CCC1(CC)C(=O)N(C(=O)NCc2ccccc2)C1C(=O)c1ccccc1 (centres undefined),22 M⁻¹ s⁻¹,–,–
CCC1(CC)C(=O)N(C(=O)NCc2ccccc2)C1Oc1ccc([N+](=O)[O-])cc1 (centres undefined),6800 M⁻¹ s⁻¹,–,–
CCC1(CC)C(=O)N(C(=O)NCc2ccccc2)C1Oc1ccc(C(=O)NS(=O)(=O)c2ccc(Cl)cc2)cc1 (centres undefined),6900 M⁻¹ s⁻¹,11%,–
CCC1(CC)C(=O)N(C(=O)NCc2ccccc2)C1Oc1ccc(C(=O)N2CCC[C@@H]2C(=O)O)cc1 (some centres undefined),2900 M⁻¹ s⁻¹,–,–
CCC1(CC)C(=O)N(C(=O)NCc2ccccc2)C1Oc1ccc(C[N+](C)(C)C)cc1 (centres undefined),2430 M⁻¹ s⁻¹,4%,–
CCC1(CC)C(=O)N(C(=O)NCc2ccccc2)C1Oc1ccccc1CC(=O)O (centres undefined),44 M⁻¹ s⁻¹,45%,–
CCC1(CC)C(=O)N(C(=O)NCc2ccccc2)C1Oc1ccc2cc(C(=O)O)ccc2c1 (centres undefined),5600 M⁻¹ s⁻¹,28%,–
CCC1(CC)C(=O)N(C(=O)NCc2ccccc2)C1n1ccccc1=O (centres undefined),360 M⁻¹ s⁻¹,29%,–
CCC1(CC)C(=O)N(C(=O)NCc2ccccc2)C1Oc1ccc(CC(NC(=O)c2ccccc2)C(=O)O)cc1 (centres undefined),5110 M⁻¹ s⁻¹,–,–
CCC1(CC)C(=O)N(C(=O)NCc2ccccc2)C1Oc1ccc(S(C)(=O)=O)cc1 (centres undefined),4500 M⁻¹ s⁻¹,16%,–
CCC1(CC)C(=O)N(C(=O)NCc2ccccc2)C1Oc1cccnc1 (centres undefined),1620 M⁻¹ s⁻¹,46%,–

SMILES,k obs / 1 [1],inhibition [2],Inhibition (Cricetinae gen. sp.)
CCC1(CC)C(=O)N(C(=O)NCc2ccccc2)C1Oc1ccc([S+](C)[O-])cc1 (centres undefined),4200 M⁻¹ s⁻¹,–,–
CCC1(CC)C(=O)N(C(=O)NCc2ccccc2)C1Oc1cccc(CC(=O)O)c1 (centres undefined),1200 M⁻¹ s⁻¹,67%,–
CCC1(CC)C(=O)N(C(=O)NCc2ccccc2)C1Oc1ccc(C(O)C(=O)O)cc1 (centres undefined),2100 M⁻¹ s⁻¹,36%,–
CCC1(CC)C(=O)N(C(=O)NCc2ccccc2)C1Oc1ccccc1[N+](=O)[O-] (centres undefined),890 M⁻¹ s⁻¹,–,–
CCC1(CC)C(=O)N(C(=O)NCc2ccccc2)C1Oc1ccc(CCC(=O)O)cc1 (centres undefined),2440 M⁻¹ s⁻¹,60%,–
CCC1(CC)C(=O)N(C(=O)NCc2ccccc2)C1OCC(=O)O (centres undefined),160 M⁻¹ s⁻¹,6%,–
CCC1(CC)C(=O)N(C(=O)NCc2ccccc2)C1Oc1ccc(CN(C)C)cc1 (centres undefined),1600 M⁻¹ s⁻¹,0%,–
CCC1(CC)C(=O)N(C(=O)NCc2ccccc2)C1Oc1ccc(C(=O)O)c(C(=O)O)c1 (centres undefined),570 M⁻¹ s⁻¹,–,–
CCC1(CC)C(=O)N(C(=O)NCc2ccccc2)C1Oc1ccccc1 (centres undefined),1900 M⁻¹ s⁻¹,–,–
CCC1(CC)C(=O)N(C(=O)NCc2ccccc2)C1Sc1cccnc1 (centres undefined),250 M⁻¹ s⁻¹,-5%,–
CCC1(CC)C(=O)N(C(=O)NCc2ccccc2)C1Oc1cccc(C(=O)O)c1 (centres undefined),1800 M⁻¹ s⁻¹,33%,–
CCC1(CC)C(=O)N(C(=O)NCc2ccccc2)C1Oc1ccc(SC)cc1 (centres undefined),3500 M⁻¹ s⁻¹,2%,–
CCC1(CC)C(=O)N(C(=O)NCc2ccccc2)C1Sc1nnnn1C (centres undefined),3760 M⁻¹ s⁻¹,–,26%
CCC1(CC)C(=O)N(C(=O)NCc2ccccc2)C1Oc1cccc([N+](=O)[O-])c1 (centres undefined),4800 M⁻¹ s⁻¹,–,–
CCC1(CC)C(=O)N(C(=O)NCc2ccccc2)C1Oc1ccc(C(=O)O)c2ccccc12 (centres undefined),2000 M⁻¹ s⁻¹,15%,–

# The next lines start with results.
k obs / 1 [1],inhibition [2],SMILES,Inhibition (Cricetinae gen. sp.)
3500 M⁻¹ s⁻¹,–,CCC1(CC)C(=O)N(C(=O)NCc2ccccc2)C1Oc1ccc(NC(C)=O)cc1 (centres undefined),–
70 M⁻¹ s⁻¹,–,CCC1(CC)C(=O)N(C(=O)NCc2ccccc2)C1Oc1ccccc1NC(=O)CCC(=O)O (centres undefined),–
5000 M⁻¹ s⁻¹,85%,CCC1(CC)C(=O)N(C(=O)NCc2ccccc2)C1Oc1ccc(C(=O)CCC(=O)O)cc1 (centres undefined),–
2540 M⁻¹ s⁻¹,–,CCC1(CC)C(=O)N(C(=O)NCc2ccccc2)C1Oc1ccc(CC(N)C(=O)O)cc1 (centres undefined),–
800 M⁻¹ s⁻¹,46%,CCC1(CC)C(=O)N(C(=O)NCc2ccccc2)C1OCC(O)CO (centres undefined),–
24 M⁻¹ s⁻¹,–,CCC1(CC)C(=O)N(C(=O)NCc2ccccc2)C1Oc1cc(C)c(C(=O)O)c(C)c1 (centres undefined),–
–,68%,CCC1(CC)C(=O)N(C(=O)NCc2ccccc2)C1Oc1ccc(C(=O)O)cc1 (centres undefined),–
750 M⁻¹ s⁻¹,–,CCC1(CC)C(=O)N(C(=O)NCc2ccccc2)C1Oc1c(C)cc(C(=O)O)cc1C (centres undefined),–
2700 M⁻¹ s⁻¹,–,CCC1(CC)C(=O)N(C(=O)NCc2ccccc2)C1Oc1cccc(NC(=O)CCC(=O)O)c1 (centres undefined),–
1700 M⁻¹ s⁻¹,–,CCC1(CC)C(=O)N(C(=O)NCc2ccccc2)C1Oc1cccc(NC(C)=O)c1 (centres undefined),–
270 M⁻¹ s⁻¹,24%,CCC1(CC)C(=O)N(C(=O)NCc2ccccc2)C1Oc1ccccc1NC(C)=O (centres undefined),–
900 M⁻¹ s⁻¹,7%,CCC1(CC)C(=O)N(C(=O)NCc2ccccc2)C1Oc1ccc(CC(NC(=O)CCC(=O)O)C(=O)O)cc1 (centres undefined),–
1600 M⁻¹ s⁻¹,61%,CCC1(CC)C(=O)N(C(=O)NCc2ccccc2)C1Oc1ccc(/C=C/C(=O)O)cc1 (centres undefined),–
